{"source": "ChEMBL document CHEMBL4765446", "about": "“Synthesis of ticagrelor analogues belonging to 1,2,3-triazolo[4,5-d]pyrimidines and study of their antiplatelet and antibacterial activity” (2020)", "key": {"[1]": {"test_system": "Plasma", "test": "Antiplatelet activity in human platelet-rich plasma assessed as inhibition of ADP-induced platelet aggregation at 1.8 uM preincubated for 10 mins followed by ADP addition and measured for 10 mins by light transmission aggregometry relative to control", "assay_type": "functional", "details": "time 20 min", "outline": "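Citrated (3.2%) venous blood from drug-free healthy volunteers aged 20–40 years; PRP from 100 × g 15 min spin, adjusted to 250000/µl with autologous PPP (800 × g 15 min). Compound or vehicle (1% DMSO) preincubated 10 min, then stirring at 1200 rpm, 37 °C, and ADP 10 µM added. Aggregation followed 10 min; AUC expressed as fold-inhibition vs vehicle, mean ± S.D., n = 4–21 donors, Wilcoxon paired test.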"}, "[2]": {"test_system": "Staphylococcus aureus", "test": "Antibacterial activity against methicillin-resistant Staphylococcus aureus BAA-1556 by broth microdilution method", "assay_type": "functional", "outline": "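Single colony from Brain Heart Infusion agar grown overnight in BHI broth, aerobic, 37 °C, 190 rpm. Diluted 100-fold in Mueller-Hinton broth, grown to exponential phase. About 5.10^5 CFU/ml then incubated with or without a range of concentrations, vehicle 1% DMSO. Growth read as OD600. MIC per EUCAST is the lowest concentration with no visible growth, i.e. ΔOD600 versus blank (medium + 1% DMSO) equal to zero.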"}}}
{"smiles": "O[C@@H]1[C@H](O)[C@@H](O)C[C@H]1n1nnc2c(N[C@@H]3C[C@H]3c3ccc(F)c(F)c3)ncnc21", "values": [{"measurement": "fold change (FC)", "setting": "[1]", "result": 1}, {"measurement": "MIC", "setting": "[2]", "result": "> 200", "unit": "µM"}]}
{"smiles": "CCCSc1nc(NC2CC2)c2nnn([C@@H]3C[C@H](OCCO)[C@@H](O)[C@H]3O)c2n1", "values": [{"measurement": "fold change (FC)", "setting": "[1]", "result": 2.6}, {"measurement": "MIC", "setting": "[2]", "result": "> 200", "unit": "µM"}]}
{"smiles": "CCCSc1nc(N[C@@H]2C[C@H]2c2ccccc2)c2nnn([C@@H]3C[C@H](OCCO)[C@@H](O)[C@H]3O)c2n1", "values": [{"measurement": "fold change (FC)", "setting": "[1]", "result": 3.1}, {"measurement": "MIC", "setting": "[2]", "result": "> 200", "unit": "µM"}]}
{"smiles": "CCSc1nc(N[C@@H]2C[C@H]2c2ccc(F)c(F)c2)c2nnn(C)c2n1", "values": [{"measurement": "fold change (FC)", "setting": "[1]", "result": 0.97}, {"measurement": "MIC", "setting": "[2]", "result": "> 200", "unit": "µM"}]}
{"smiles": "OCCCSc1nc(N[C@@H]2C[C@H]2c2ccc(F)c(F)c2)c2nnn([C@@H]3C[C@H](OCCO)[C@@H](O)[C@H]3O)c2n1", "values": [{"measurement": "fold change (FC)", "setting": "[1]", "result": 1}, {"measurement": "MIC", "setting": "[2]", "result": "> 200", "unit": "µM"}]}
{"smiles": "O[C@@H]1[C@H](O)[C@@H](O)C[C@H]1n1nnc2c(N[C@@H]3C[C@H]3c3ccc(F)c(F)c3)nc(Cl)nc21", "values": [{"measurement": "fold change (FC)", "setting": "[1]", "result": 1.1}, {"measurement": "MIC", "setting": "[2]", "result": "> 200", "unit": "µM"}]}
{"smiles": "CCCSc1nc(N)c2nnn([C@@H]3C[C@H](O)[C@@H](O)[C@H]3O)c2n1", "values": [{"measurement": "fold change (FC)", "setting": "[1]", "result": 1.1}, {"measurement": "MIC", "setting": "[2]", "result": "> 200", "unit": "µM"}]}
{"smiles": "C[C@@H](O)CSc1nc(N[C@@H]2C[C@H]2c2ccc(F)c(F)c2)c2nnn([C@@H]3C[C@H](O)[C@@H](O)[C@H]3O)c2n1", "values": [{"measurement": "fold change (FC)", "setting": "[1]", "result": 6.2}, {"measurement": "MIC", "setting": "[2]", "result": "> 200", "unit": "µM"}]}
{"smiles": "CC(O)CSc1nc(N[C@@H]2C[C@H]2c2ccc(F)c(F)c2)c2nnn([C@@H]3C[C@H](OCCO)[C@@H](O)[C@H]3O)c2n1", "note": "(stereo partly specified)", "values": [{"measurement": "fold change (FC)", "setting": "[1]", "result": 1.7}, {"measurement": "MIC", "setting": "[2]", "result": "> 200", "unit": "µM"}]}
{"smiles": "CCSc1nc(N[C@@H]2C[C@H]2c2ccc(F)c(F)c2)c2nnn(CC)c2n1", "values": [{"measurement": "fold change (FC)", "setting": "[1]", "result": 0.91}, {"measurement": "MIC", "setting": "[2]", "result": "> 200", "unit": "µM"}]}
{"smiles": "Nc1nc(SCCCO)nc2c1nnn2[C@@H]1C[C@H](O)[C@@H](O)[C@H]1O", "values": [{"measurement": "fold change (FC)", "setting": "[1]", "result": 1}, {"measurement": "MIC", "setting": "[2]", "result": "> 200", "unit": "µM"}]}
{"smiles": "CC(O)CSc1nc(N)c2nnn([C@@H]3C[C@H](O)[C@@H](O)[C@H]3O)c2n1", "note": "(stereo partly specified)", "values": [{"measurement": "fold change (FC)", "setting": "[1]", "result": 1}, {"measurement": "MIC", "setting": "[2]", "result": "> 200", "unit": "µM"}]}
{"smiles": "CSc1nc(N[C@@H]2C[C@H]2c2ccc(F)c(F)c2)c2nnn(C)c2n1", "values": [{"measurement": "fold change (FC)", "setting": "[1]", "result": 0.94}, {"measurement": "MIC", "setting": "[2]", "result": "> 200", "unit": "µM"}]}
{"smiles": "CCn1nnc2c(N[C@@H]3C[C@H]3c3ccc(F)c(F)c3)nc(SC)nc21", "values": [{"measurement": "fold change (FC)", "setting": "[1]", "result": 0.87}, {"measurement": "MIC", "setting": "[2]", "result": "> 200", "unit": "µM"}]}
{"smiles": "C[C@H](O)CSc1nc(N[C@@H]2C[C@H]2c2ccc(F)c(F)c2)c2nnn([C@@H]3C[C@H](O)[C@@H](O)[C@H]3O)c2n1", "values": [{"measurement": "fold change (FC)", "setting": "[1]", "result": 2}, {"measurement": "MIC", "setting": "[2]", "result": "> 200", "unit": "µM"}]}
{"smiles": "CCCSc1nc(N)c2nnn([C@@H]3C[C@H](OCCO)[C@@H](O)[C@H]3O)c2n1", "values": [{"measurement": "fold change (FC)", "setting": "[1]", "result": 1.1}, {"measurement": "MIC", "setting": "[2]", "result": "> 200", "unit": "µM"}]}
{"smiles": "CCCSc1nc(N[C@@H]2C[C@H]2c2ccc(F)c(F)c2)c2nnn(CC)c2n1", "values": [{"measurement": "fold change (FC)", "setting": "[1]", "result": 0.97}, {"measurement": "MIC", "setting": "[2]", "result": "> 200", "unit": "µM"}]}
{"smiles": "OCCCSc1nc(N[C@@H]2C[C@H]2c2ccc(F)c(F)c2)c2nnn([C@@H]3C[C@H](O)[C@@H](O)[C@H]3O)c2n1", "values": [{"measurement": "fold change (FC)", "setting": "[1]", "result": 2.7}, {"measurement": "MIC", "setting": "[2]", "result": "> 200", "unit": "µM"}]}
{"smiles": "CCCSc1nc(N[C@@H]2C[C@H]2c2ccc(F)c(F)c2)c2nnn(C3CCCC3)c2n1", "values": [{"measurement": "fold change (FC)", "setting": "[1]", "result": 1}, {"measurement": "MIC", "setting": "[2]", "result": "> 200", "unit": "µM"}]}
{"smiles": "CCCSc1nc(N[C@@H]2C[C@H]2c2ccc(F)c(F)c2)c2nnn([C@@H]3C[C@H](OCCO)[C@@H](O)[C@H]3O)c2n1", "note": "[TICAGRELOR]", "values": [{"measurement": "fold change (FC)", "setting": "[1]", "result": 4.3}, {"measurement": "MIC", "setting": "[2]", "result": 25, "unit": "µM"}]}
{"smiles": "CCCSc1nc(N[C@@H]2C[C@H]2c2ccc(F)c(F)c2)c2nnn([C@@H]3C[C@H](O)[C@@H](O)[C@H]3O)c2n1", "values": [{"measurement": "fold change (FC)", "setting": "[1]", "result": 4.8}, {"measurement": "MIC", "setting": "[2]", "result": 25, "unit": "µM"}]}
{"smiles": "CCCSc1nc(NCCc2ccc(F)c(F)c2)c2nnn([C@@H]3C[C@H](OCCO)[C@@H](O)[C@H]3O)c2n1", "values": [{"measurement": "fold change (FC)", "setting": "[1]", "result": 1.1}, {"measurement": "MIC", "setting": "[2]", "result": "> 200", "unit": "µM"}]}
{"smiles": "CCCSc1nc(N[C@@H]2C[C@H]2c2ccc(F)c(F)c2)c2nnn(C)c2n1", "values": [{"measurement": "fold change (FC)", "setting": "[1]", "result": 1.08}, {"measurement": "MIC", "setting": "[2]", "result": "> 200", "unit": "µM"}]}
